≈ marks a conversion by molar mass, not a printed value. Calls of active or inactive are those of the source. The rule behind the calls is not given here.
Columns and labels:
Format in all cases: functional, cell-based
HeLa [1] = assay: Cytotoxicity against human HeLa cells at 0.1 to 10 ug/ml by MTT assay
Procedure, shortened: (§1)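 MTT viability read-out on L5178Y, HeLa and PC12 cells over 0.1-10 µg/mL, with EC50 values given in µg/mL; a positive control was run alongside. Other details follow an earlier protocol.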

L5178Y [2] = assay: Cytotoxicity against mouse L5178Y cells at 0.1 to 10 ug/ml by MTT assay; procedure, shortened: as §1
PC-12 [3] = assay: Cytotoxicity against rat PC12 cells at 0.1 to 10 ug/ml by MTT assay; procedure, shortened: as §1
PC-12 [4] = assay: Cytotoxicity against rat PC12 cells by MTT assay; procedure, shortened: as §1
HeLa [5] = assay: Cytotoxicity against human HeLa cells by MTT assay; procedure, shortened: as §1
L5178Y [6] = assay: Cytotoxicity against mouse L5178Y cells by MTT assay; procedure, shortened: as §1

Compound: CC(O)C(O)/C=C/C=C/C(=O)O[C@@H]1C=C2COC(=O)[C@]2(O)[C@@]2(C)CCCC(C)(C)[C@H]12 (stereo in doubt; 8)
- Activity (HeLa [1]): inactive
- Activity (L5178Y [2]): inactive
- Activity (PC-12 [3]): inactive

Compound: CC1(C)CCC[C@@]2(C)[C@H]1[C@H](OC(=O)/C=C/C=C/C=O)C=C1COC(=O)[C@@]12O [USTUSOLATE E]
- EC50 (PC-12 [4]): 7.2 µg/mL (≈ 19.2 µM)
- EC50 (HeLa [5]): 5.9 µg/mL (≈ 15.8 µM)
- EC50 (L5178Y [6]): 0.6 µg/mL (≈ 1.6 µM)

Compound: CC1=CC(=O)[C@H]2C(C)(C)C[C@H](O)C[C@]2(C)[C@H]1CO
- Activity (HeLa [1]): inactive
- Activity (L5178Y [2]): inactive
- Activity (PC-12 [3]): inactive

Compound: CC1(C)CCC[C@@]2(C)[C@H]1[C@H](OC(=O)/C=C/C=C/C(=O)O)C=C1COC(=O)[C@@]12O
- EC50 (PC-12 [4]): > 10 µg/mL
- EC50 (HeLa [5]): > 10 µg/mL
- EC50 (L5178Y [6]): 5.3 µg/mL (≈ 13.6 µM)

Compound: CC1=CC(=O)[C@H]2C(C)(C)C[C@H](O)C[C@]2(C)[C@@]1(O)CO
- Activity (HeLa [1]): inactive
- Activity (L5178Y [2]): inactive
- Activity (PC-12 [3]): inactive

Compound: CC(O)C(O)/C=C/C=C/C(=O)O[C@@H]1C=C2COC(=O)[C@]2(O)[C@@]2(C)CCCC(C)(C)[C@H]12 (stereo in doubt; 9)
- Activity (HeLa [1]): inactive
- Activity (L5178Y [2]): inactive
- Activity (PC-12 [3]): inactive

Compound: CC1=CC(=O)[C@H]2C(C)(C)[C@@H](O)CC[C@]2(C)[C@@]1(O)CO
- Activity (HeLa [1]): inactive
- Activity (L5178Y [2]): inactive
- Activity (PC-12 [3]): inactive

Compound: CC1(C)C[C@H](O)C[C@@]2(C)[C@H]1[C@H](O)C=C1COC(=O)[C@@]12O
- Activity (HeLa [1]): inactive
- Activity (L5178Y [2]): inactive
- Activity (PC-12 [3]): inactive

Compound: CC1=CC(=O)[C@H]2C(C)(C)[C@@H](O)CC[C@]2(C)[C@H]1CO
- Activity (HeLa [1]): inactive
- Activity (L5178Y [2]): inactive
- Activity (PC-12 [3]): inactive

Compound: C/C=C/C=C/C=C/C(=O)O[C@@H]1C=C2COC(=O)[C@]2(O)[C@@]2(C)CCCC(C)(C)[C@H]12
- EC50 (PC-12 [4]): > 10 µg/mL
- EC50 (HeLa [5]): 7.5 µg/mL (≈ 19.4 µM)
- EC50 (L5178Y [6]): 1.9 µg/mL (≈ 4.92 µM)
